The record followed here is ChEMBL document CHEMBL4024729, “Copalic acid analogs down-regulate androgen receptor and inhibit small chaperone protein” (Bioorg Med Chem Lett, 2017).

Active and inactive are the calls of the source. The calls are words filed in the database; no cut-off is given here.

Experiment [1] addresses Heat shock protein beta-1 (Homo sapiens) (UniProt P04792). The experiment can be described thus: Inhibition of heat shock protein 27 in human LNCaP cells assessed as decrease in AR protein level at 200 uM after 48 hrs by Western blot method. Type of experiment: cell-based. In outline: (§1)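 LNCaP cells treated with DMSO or compound for 48 h. Whole-cell extracts probed by Western blot with specific antibodies against AR and β-actin. Three independent experiments.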

Experiment [2] has the same target. The experiment can be described thus: Inhibition of heat shock protein 27 in human LNCaP cells assessed as decrease in AR protein level at 20 uM after 48 hrs by Western blot method. Type of experiment: cell-based. In a few lines:
as §1
On the technique in general: Immunoblotting shows a protein as a band on a membrane.

The species entered for experiment [3] is Homo sapiens. The experiment can be described thus: Inhibition of alpha crystallin (unknown origin) assessed as increase in DTT induced insulin aggregation at 10 uM pretreated for 5 mins followed by DTT addition measured after 45 mins. In outline: (§2)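 Insulin 1 mg/ml stock and alpha-crystallin 5 mg/ml stock mixed in PBS containing compound. Incubated 5 min at 37 °C, then aggregation started with 1 M DTT stock. A400 followed for 45 min at 37 °C. Controls were insulin with or without alpha-crystallin in 0.1% DMSO. Triplicate wells; three independent experiments.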

Experiment [4] addresses Heat shock protein beta-1 (Homo sapiens) (UniProt P04792). The experiment can be described thus: Inhibition of heat shock protein 27 in human LNCaP cells assessed as decrease in AR protein level after 48 hrs by Western blot method. Type of experiment: cell-based. In outline: as §1
The subject of experiment [5] is LNCaP. The experiment can be described thus: Growth inhibition of human LNCAP cells after 72 hrs by MTT assay. The format is functional, cell-based. In outline: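 LNCaP cells treated with DMSO or a range of compound concentrations, four replicates each, for 72 h. Viability read by MTT assay.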
The target in experiment [6] is Heat shock protein beta-1 (Homo sapiens) (UniProt P04792). The experiment can be described thus: Inhibition of heat shock protein 27 in human LNCaP cells assessed as decrease in AR protein level at 5 uM after 48 hrs by Western blot method. Type of experiment: cell-based. In a few lines: as §1
Experiment [7] can be described thus: Effect on DTT interaction with insulin at <= 10 uM measured after 45 mins. In a few lines: as §2

Chain of Heat shock protein beta-1 (Homo sapiens) (P04792 whole entry): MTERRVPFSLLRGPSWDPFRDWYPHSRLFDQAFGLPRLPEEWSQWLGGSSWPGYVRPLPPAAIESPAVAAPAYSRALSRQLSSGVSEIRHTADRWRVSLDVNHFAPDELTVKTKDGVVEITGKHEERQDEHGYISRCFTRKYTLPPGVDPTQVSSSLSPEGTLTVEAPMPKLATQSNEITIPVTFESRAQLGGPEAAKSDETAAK

As to `C[C@@H]1CC[C@@]2(C)C(C(=O)O)=CCC[C@@H]2[C@@]1(C)CCc1ccoc1`, the inhibition result in experiment [1] is “Active”.

Consider `C=C1CC[C@@H]2C(C)(C)CCC[C@@]2(C)[C@@H]1CC/C(C)=C/C(=O)Nc1ccc(C)cc1`, for which the “AR protein decrease (active/not active)” value in experiment [2] was “Active”.

As to `C=C1CC[C@@H]2C(C)(C)CCC[C@@]2(C)[C@@H]1CC/C(C)=C/C(=O)Nc1ccc(I)cc1`, the “AR protein decrease (active/not active)” value in experiment [2] was “Active”.

Usually IC50 stands for the concentration that gives 50% inhibition. The low end stands for greater potency in that assay, the high end for weaker potency in that assay. As to `C=C1CC[C@@H]2C(C)(C)CCC[C@@]2(C)[C@@H]1CC/C(C)=C/C(=O)Nc1ccc(C#N)cc1`, the inhibition result in experiment [3] was “Active”. In experiment [2], the “AR protein decrease (active/not active)” value is “Active”. The inhibition entry in experiment [4] was “Dose-dependent effect”. This molecule also came in with an IC50 in experiment [5] of 9.81 µM.

As for `C=C1CC[C@@H]2C(C)(C)CCC[C@@]2(C)[C@@H]1CC/C(C)=C/C(=O)Nc1cccc(Br)c1`, the “AR protein decrease (active/not active)” value in experiment [2] is “Active”.

Consider `C=C1CC[C@@H]2C(C)(C)CCC[C@@]2(C)[C@@H]1CC/C(C)=C/C(=O)NCCc1ccccc1`, for which the “AR protein decrease (active/not active)” value in experiment [2] is “Active”.

On to `C=C1CC[C@@H]2C(C)(C)CCC[C@@]2(C)[C@@H]1CC/C(C)=C/C(=O)O`, for which the inhibition result in experiment [1] is “Active”. Moreover, the “AR protein decrease (active/not active)” value in experiment [2] was “inactive”.

On to `C=C1CC[C@@H]2C(C)(C)CCC[C@@]2(C)[C@@H]1CC/C(C)=C/C(=O)Nc1ccc(OC)cc1`, for which the inhibition entry in experiment [3] and in experiment [6] was “Active” throughout. Also, the “AR protein decrease (active/not active)” value in experiment [2] was “Active”. For the same molecule, in experiment [4], the inhibition entry was “Dose-dependent effect”. Moreover, the IC50 in experiment [5] came to 1.73 µM. In addition, the result in experiment [7] was inactive.

Consider `C=C1CC[C@@H]2C(C)(C)C(OC(C)=O)CC[C@@]2(C)[C@@H]1CC/C(C)=C/C(=O)O` (stereo partly drawn), for which the inhibition result in experiment [1] is “Active”.
